From PubChem
Most compounds without a hit are left out; they make up all but 1.6% or so of the library.
UHRF1 binding: blocks human UHRF1 binding to methylated DNA | inhibition, % at 4.4 µM | UHRF1 binding to methylated oligo, TR-FRET | 0.75% of 370,000 active | Q96T88 | AID 687016; in the data active = inhibition above about 21%;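 also: UHRF1 SRA domain binding a hemimethylated CpG hairpin DNA probe; 0% = median of test compound wells and 100% = reference inhibitor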
TDP2 absorb: blocks human TDP2 phosphodiesterase activity; 0.34% of 370,000 active; inhibition, % at 12.8 µM; O95551; recombinant TDP2, T5PNP hydrolysis, p-nitrophenol absorbance 415 nm;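 active = inhibition above the mean of all tested compounds plus 3 SD, set per campaign, cut at about 25% in these data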;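 also: 0% = DMSO with enzyme and 100% = buffer with substrate but no TDP2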
Target sequence (O95551 whole entry, looked up): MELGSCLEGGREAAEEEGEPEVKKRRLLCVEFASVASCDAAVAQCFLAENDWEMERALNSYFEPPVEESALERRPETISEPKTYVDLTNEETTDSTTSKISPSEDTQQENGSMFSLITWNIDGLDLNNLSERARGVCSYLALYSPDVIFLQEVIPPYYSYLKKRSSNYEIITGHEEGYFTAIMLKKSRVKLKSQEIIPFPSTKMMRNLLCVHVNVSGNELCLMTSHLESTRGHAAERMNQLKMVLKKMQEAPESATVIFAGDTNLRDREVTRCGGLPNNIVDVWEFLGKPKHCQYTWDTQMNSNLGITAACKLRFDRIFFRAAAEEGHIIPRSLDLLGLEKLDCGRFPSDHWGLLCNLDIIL
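Test system: Human TDP2 enzyme | Reagent: 5 mM T5PNP | Compound dosing: 12.8 µM single point, 1% DMSO | Incubation: Enzyme reaction with compound for 2 h at 37 °C | Technique: p-Nitrophenol epi absorbance | Read-out: % inhibition relative to enzyme-containing and enzyme-free wells | Benchmarks: High control without enzyme, low control DMSO plus TDP2 | Replicates: Singlicate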
MBD2 inh: MBD2-methylated oligo binding inhibition; 0.31% of 370,000 active; inhibition, % at 4.4 µM; TR-FRET, MBD2 binding to methylated oligonucleotide; in the data active = inhibition above about 13%
LEDGF integ inh: blocks HIV-1 LEDGF/p75-dependent DNA integration; inhibition, % at 3.7 µM; 0.64% of 370,000 active; TR-FRET IN-LEDGF/p75 DNA integration, Eu/Cy5; AID 743269;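 active = inhibition above the screen-wide mean plus 3 SD, cut at about 13% in these data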;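 also: signal is the Cy5 over europium emission ratio at 671 and 618 nm; 0% = plate median of compound wells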
Starred values were filed as active, the others as inactive.

What do the screens show for `O=C(CSc1nnc(-c2cccnc2)n1Cc1ccco1)N1CCc2ccccc21`?
UHRF1 binding: 0; TDP2 absorb: 6; MBD2 inh: 1; LEDGF integ inh: -2

What do the screens show for `OC(COc1ccc(Cl)cc1)CN1CCN(c2ccccn2)CC1` (configuration not stated)?
UHRF1 binding: -3; TDP2 absorb: -5; MBD2 inh: 1; LEDGF integ inh: 5

Results for CC(C)(C)c1ccc(C2C(C#N)=C(N)Oc3n[nH]c(-c4cccnc4)c32)cc1 (configuration not stated) ?
UHRF1 binding: -9; TDP2 absorb: 36*; MBD2 inh: 0; LEDGF integ inh: 0

Results for CCCCCCCCN1C(=O)[C@@H](CC(=O)N2CCOCC2)C[C@@]2(C(=O)OC)C1=C[C@H](C(C)(C)C)O[C@@H]2C ?
UHRF1 binding: 1; TDP2 absorb: -5; MBD2 inh: -1; LEDGF integ inh: -4

What do the screens show for `OC(COC(c1ccccc1)c1ccccc1)CN1CCN(c2ccccn2)CC1` (configuration not stated)?
UHRF1 binding: 23*; TDP2 absorb: -1; MBD2 inh: 8; LEDGF integ inh: 1

How did CS(=O)(=O)c1ccc(OCCCN2CCC(C(O)(c3ccccc3)c3ccccc3)CC2)cc1 do in these assays?
UHRF1 binding: 2; TDP2 absorb: -1; MBD2 inh: -1; LEDGF integ inh: -2

How did COc1ccc(OC)c(NC(=O)C(C)N2c3cccc4cccc(c34)S2(=O)=O)c1 (configuration not stated) do in these assays?
UHRF1 binding: 3; TDP2 absorb: -15; MBD2 inh: -6; LEDGF integ inh: 30*

What do the screens show for `O=C1/C(=C/c2cccnc2)CC/C1=C\c1cccnc1`?
UHRF1 binding: 40*; TDP2 absorb: -4; MBD2 inh: -2; LEDGF integ inh: -8

How did COc1cccc2c1C(=O)c1c(O)c3c(c(O)c1C2=O)C[C@@](O)(C(=O)CO)C[C@@H]3OC1CC(N)C(O)C(C)O1 (some centres not stated) do in these assays?
UHRF1 binding: 95*; TDP2 absorb: 5; MBD2 inh: 112*; LEDGF integ inh: 4

Results for O=Cc1cccc(OCc2cn(CC(=O)c3ccc(O)cc3)nn2)c1 ?
UHRF1 binding: 24*; TDP2 absorb: 6; MBD2 inh: 12; LEDGF integ inh: 3

How did CC1(C(=O)NCc2ccccc2)CN(S(C)(=O)=O)CC(=O)N1CCc1ccccc1 (configuration not stated) do in these assays?
UHRF1 binding: 0; TDP2 absorb: 4; MBD2 inh: 4; LEDGF integ inh: 0

What do the screens show for `COc1cccc(N2CCN(CC(=O)NCc3ccc(F)cc3)CC2)c1`?
UHRF1 binding: 0; TDP2 absorb: 4; MBD2 inh: -2; LEDGF integ inh: 1

Results for O=C(N[C@H](C(=O)N1CCC[C@H]1C(=O)NC1CCCC1)c1ccccc1)c1ccc(Cl)c(Cl)c1 ?
UHRF1 binding: 0; TDP2 absorb: 2; MBD2 inh: 4; LEDGF integ inh: -3

How did Cn1c2ccccc2c(=O)c2c(=O)n(Cc3cccc4ccccc34)cnc21 do in these assays?
UHRF1 binding: -4; TDP2 absorb: -7; MBD2 inh: -6; LEDGF integ inh: 7

What do the screens show for `Cc1ccc(F)cc1NC(=O)COC(=O)c1ccc2ncsc2c1`?
UHRF1 binding: 0; TDP2 absorb: -10; MBD2 inh: -1; LEDGF integ inh: 3

Results for CS(=O)(=O)c1sc2nc(-c3cccs3)cc(-c3ccccc3)c2c1N ?
UHRF1 binding: -3; TDP2 absorb: -1; MBD2 inh: -1; LEDGF integ inh: 20*

What do the screens show for `COc1ccccc1NC(=O)Cn1c(=O)n2nc(C)nc2c2ccccc21`?
UHRF1 binding: -2; TDP2 absorb: -1; MBD2 inh: -1; LEDGF integ inh: -5

How did CCc1ccc(NC(=O)c2cnc3scc(C)n3c2=O)cc1 do in these assays?
UHRF1 binding: 46*; TDP2 absorb: 5; MBD2 inh: 1; LEDGF integ inh: 0

What do the screens show for `CN(C)c1ccccc1-c1cc(NC=O)c2ncc(-c3cccc(C(F)(F)F)c3)n2c1`?
UHRF1 binding: 14; TDP2 absorb: 14; MBD2 inh: 42*; LEDGF integ inh: 0

How did Cc1ccc(/C=C/S(=O)(=O)NCC(=O)OCC(=O)Nc2ccc(C(N)=O)cc2)cc1 do in these assays?
UHRF1 binding: 23*; TDP2 absorb: 0; MBD2 inh: 4; LEDGF integ inh: -1

Results for Cc1nnc(N2C(=O)C(=O)/C(=C(/O)c3ccc4c(c3)OCCO4)C2c2ccc(F)cc2)s1 (configuration not stated) ?
UHRF1 binding: 16; TDP2 absorb: 1; MBD2 inh: 4; LEDGF integ inh: -3

Results for COC(=O)C1CN(CC(C)C)CCS(=O)(=O)N1Cc1ccc(Cl)cc1 (configuration not stated) ?
UHRF1 binding: -1; TDP2 absorb: -9; MBD2 inh: -6; LEDGF integ inh: -2

Results for COc1c(C)cccc1C(=O)Nc1ccc(N2CCN(C(=O)c3ccccc3C)CC2)cc1 ?
UHRF1 binding: 27*; TDP2 absorb: -8; MBD2 inh: 3; LEDGF integ inh: -3

Results for CCCCN(CC)CCCNC(=O)c1cc2c(-c3ccc(OC)c(OC)c3)nn(C)c2s1 ?
UHRF1 binding: 24*; TDP2 absorb: 11; MBD2 inh: 12; LEDGF integ inh: -4

What do the screens show for `O=C(CCn1nnc(-c2cccs2)n1)NCc1cccs1`?
UHRF1 binding: 0; TDP2 absorb: 5; MBD2 inh: 2; LEDGF integ inh: -2

Results for CC(C)C[C@@H](COCc1ccc([N+](=O)[O-])cc1)N1CCN(C(=O)c2ccc(C(F)(F)F)cc2)CCC1=O ?
UHRF1 binding: 22*; TDP2 absorb: -2; MBD2 inh: 5; LEDGF integ inh: -2

Results for CCn1c(=O)[nH]c2ccccc2c1=O ?
UHRF1 binding: 2; TDP2 absorb: 8; MBD2 inh: 0; LEDGF integ inh: 1

Results for CCCN(C)C[C@H]1Oc2cc(C#Cc3ccc(F)cc3)ccc2S(=O)(=O)N([C@H](C)CO)C[C@@H]1C ?
UHRF1 binding: 22*; TDP2 absorb: -5; MBD2 inh: 14*; LEDGF integ inh: -5

What do the screens show for `COc1cc(C(O)C(=O)O)ccc1O` (configuration not stated)?
UHRF1 binding: 43*; TDP2 absorb: -10; MBD2 inh: -2; LEDGF integ inh: 2

Results for COc1ccc(C2C(C(=O)Nc3ccc(Cl)c(Cl)c3)CCC(=O)N2c2ccc(OC)cc2)cc1 (configuration not stated) ?
UHRF1 binding: -1; TDP2 absorb: -4; MBD2 inh: 4; LEDGF integ inh: -2

What do the screens show for `CCOC(=O)C1=CC[C@@H](c2ccccc2)C(C#N)(C#N)[C@H]1/C=C/c1ccccc1`?
UHRF1 binding: 0; TDP2 absorb: -6; MBD2 inh: 3; LEDGF integ inh: 2

How did CS(=O)(=O)c1ccc(Cl)c(NC(=O)CN2CCN(C(=O)c3cccs3)CC2)c1 do in these assays?
UHRF1 binding: 23*; TDP2 absorb: 1; MBD2 inh: 7; LEDGF integ inh: 2
